The source of these data is ChEMBL document CHEMBL1932980, “Structure-activity relationships of 2-amino-3-aroyl-4-[(4-arylpiperazin-1-yl)methyl]thiophenes. Part 2: Probing the influence of diverse substituents at the phenyl of the arylpiperazine moiety on allosteric enhancer activity at the A₁ adenosine receptor” (Bioorg Med Chem, 2012).

Assay [1] concerns the target T1, Adenosine receptor A1 (Homo sapiens) (UniProt P30542).
T1 sequence (whole entry): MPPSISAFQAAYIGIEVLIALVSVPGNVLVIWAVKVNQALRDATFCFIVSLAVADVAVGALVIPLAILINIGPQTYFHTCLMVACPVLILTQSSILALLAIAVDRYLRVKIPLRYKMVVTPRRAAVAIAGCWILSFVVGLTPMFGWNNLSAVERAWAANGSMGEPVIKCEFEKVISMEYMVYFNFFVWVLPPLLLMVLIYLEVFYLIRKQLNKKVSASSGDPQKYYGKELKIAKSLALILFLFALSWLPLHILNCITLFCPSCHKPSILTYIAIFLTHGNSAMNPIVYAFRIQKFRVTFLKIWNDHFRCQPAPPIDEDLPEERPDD
Put plainly: Displacement of [3H]DPCPX from recombinant human A1 adenosine receptor expressed in CHO cells at 10 uM after 120 mins by scintillation counting. It is filed as cell-based. In a few lines:
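Membranes from hA1CHO cells incubated with 1 nM [3H]DPCPX in 50 mM Tris–HCl pH 7.4 at 25 °C for 120 min. Compound added from a 100-fold DMSO stock, so 1% DMSO final, also present in controls. Bound ligand separated on GF/B filters and counted by scintillation. Result given as % of control specific binding.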
For orientation: In a radioligand displacement assay an active substance lowers the binding of a labelled ligand.

Assay [2] has as its target T1, Adenosine receptor A1 (Homo sapiens). Put plainly: Binding affinity to recombinant human A1 adenosine receptor allosteric site expressed in CHO cells assessed as potentiation of CCPA-induced [3H]DPCPX displacement at 10 uM after 90 mins relative to control. It is filed as cell-based. In short, it runs like this: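 Competition of CCPA (0.01 nM–1 µM) against 1 nM [3H]DPCPX on hA1CHO membranes, run in triplicate, 90 min at 25 °C, in 50 mM Tris–HCl pH 7.4, with or without test compound at 10 µM. Nonspecific binding taken with 1 µM DPCPX. Ki by Cheng–Prusoff. Shift = Ki(CCPA)/Ki(CCPA + 10 µM compound).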

Assay [3] has the same target. Put plainly: Allosteric enhancer activity at recombinant human A1 adenosine receptor expressed in CHO cells assessed as change in forskolin-induced cAMP production at 10 uM after 6 mins by radioimmunoassay. It is filed as functional, cell-based. In short, it runs like this: (§1)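 hA1CHO cells (about 8000 fmol/mg protein) thawed from low-passage stocks, grown in Ham's F-12 with 10% FBS and G-418, then plated 48 h. Test compound at 0.01, 0.1, 1 or 10 µM with CPA (0.05–0.1 nM) for 6 min at 36 °C. Stopped with HCl (final 50 mM). cAMP in acidified extracts measured by radioimmunoassay. Reference enhancer run in each experiment. Four experiments per concentration.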
On the technique in general: Cyclic AMP is a second messenger, typically raised through Gs and lowered through Gi signalling.

Assay [4] has the same target. In words: Allosteric enhancer activity at recombinant human A1 adenosine receptor expressed in CHO cells assessed as change in forskolin-induced cAMP production at 0.01 uM after 6 mins by radioimmunoassay. It is filed as functional, cell-based. In a few lines:
as §1

Assay [5] has the same target. In words: Allosteric enhancer activity at recombinant human A1 adenosine receptor expressed in CHO cells assessed as change in forskolin-induced cAMP production at 0.1 uM after 6 mins by radioimmunoassay. It is filed as functional, cell-based. In short, it runs like this:
as §1

Assay [6] has the same target. Put plainly: Binding affinity to recombinant human A1 adenosine receptor allosteric site expressed in CHO cells assessed as [3H]CCPA Bmax shift at 10 uM after 90 mins relative to control. It is filed as cell-based. In short, it runs like this:
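Saturation binding of [3H]CCPA (0.05–20 nM) to hA1CHO membranes. Membranes pretreated with adenosine deaminase 3 UI/mL for 30 min at 37 °C. Run in triplicate, 90 min at 25 °C, in 50 mM Tris–HCl pH 7.4, with or without test compound at final 10 µM. Nonspecific binding taken with 1 µM R-PIA. Bmax fitted by LIGAND. Shift is the fold of Bmax increase over control.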

Assay [7] addresses T2, Adenosine receptor A3 (Homo sapiens) (UniProt P0DMS8).
T2 sequence (whole entry): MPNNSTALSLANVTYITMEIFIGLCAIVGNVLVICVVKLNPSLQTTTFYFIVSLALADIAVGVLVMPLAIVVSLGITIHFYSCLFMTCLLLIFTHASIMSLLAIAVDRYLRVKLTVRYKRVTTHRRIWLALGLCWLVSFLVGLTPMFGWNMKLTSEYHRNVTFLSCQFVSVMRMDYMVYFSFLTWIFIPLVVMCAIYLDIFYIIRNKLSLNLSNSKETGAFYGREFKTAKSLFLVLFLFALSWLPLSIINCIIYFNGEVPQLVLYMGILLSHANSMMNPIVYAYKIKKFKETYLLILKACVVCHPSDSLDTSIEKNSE
In words: Displacement of [3H]MRE3008F20 from recombinant human A3 adenosine receptor expressed in CHO cells at 10 uM after 120 mins by scintillation counting. It is filed as cell-based. In short, it runs like this:
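Membranes from hA3CHO cells incubated with 2 nM [3H]MRE 3008F20 in 50 mM Tris–HCl, 10 mM MgCl2, 1 mM EDTA, pH 7.4 at 4 °C for 120 min. Compound added from a 100-fold DMSO stock, 1% DMSO final, also in controls. Separated by GF/B filtration and counted by scintillation. Result given as % of control specific binding.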

Assay [8] concerns the target T1, Adenosine receptor A1 (Homo sapiens). Put plainly: Binding affinity to recombinant human A1 adenosine receptor allosteric site expressed in CHO cells assessed as [3H]DPCPX Bmax shift at 10 uM after 90 mins relative to control. It is filed as cell-based. In a few lines:
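Saturation binding of [3H]DPCPX (0.05–20 nM) to hA1CHO membranes, run in triplicate, 90 min at 25 °C, in 50 mM Tris–HCl pH 7.4, with or without test compound at final 10 µM. Nonspecific binding taken with 1 µM DPCPX. KD and Bmax fitted by LIGAND. Shift is the fold of Bmax increase over control.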

The target in assay [9] is Adenosine receptor A2a (Homo sapiens) (UniProt P29274). Put plainly: Displacement of [3H]ZM241385 from recombinant human A2A adenosine receptor expressed in CHO cells at 10 uM after 60 mins by scintillation counting. It is filed as cell-based. In short, it runs like this:
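Membranes from hA2ACHO cells incubated with 1 nM [3H]ZM 241385 in 50 mM Tris–HCl, 10 mM MgCl2, pH 7.4 at 4 °C for 60 min. Compound added from a 100-fold DMSO stock, 1% DMSO final, also in controls. Separated by GF/B filtration and counted by scintillation. Result given as % of control specific binding.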

For assay [10], the target named is T1, Adenosine receptor A1 (Homo sapiens). In words: Allosteric enhancer activity at recombinant human A1 adenosine receptor expressed in CHO cells assessed as change in forskolin-induced cAMP production at 1 uM after 6 mins by radioimmunoassay. It is filed as functional, cell-based. In a few lines: as §1

Adenosine receptor A2a (Homo sapiens), sequence (P29274 whole entry): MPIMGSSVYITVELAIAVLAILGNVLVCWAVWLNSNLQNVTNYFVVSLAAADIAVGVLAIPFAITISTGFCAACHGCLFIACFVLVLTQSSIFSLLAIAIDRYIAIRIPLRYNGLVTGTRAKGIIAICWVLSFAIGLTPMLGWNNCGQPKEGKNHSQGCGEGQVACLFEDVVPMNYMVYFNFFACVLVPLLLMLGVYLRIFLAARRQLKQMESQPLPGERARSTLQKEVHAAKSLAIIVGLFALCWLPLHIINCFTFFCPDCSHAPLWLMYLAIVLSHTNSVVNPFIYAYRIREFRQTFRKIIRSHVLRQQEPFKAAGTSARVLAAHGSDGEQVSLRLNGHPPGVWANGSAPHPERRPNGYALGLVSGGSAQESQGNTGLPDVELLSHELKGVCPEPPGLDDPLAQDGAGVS

Turning to `Nc1scc(CN2CCN(c3ccc([N+](=O)[O-])cc3)CC2)c1C(=O)c1ccc(Cl)cc1`, the inhibition in assay [1] amounted to 1%; in assay [7], 2%; in assay [9], 1%. For the same compound, the figures for the fold change (FC) in assay [2], in assay [6] and in assay [8] were 4.2, 1.1 and 0.9, respectively. For the same compound, the Activity is -17% in assay [3], -12% in assay [4], -13% in [5] and -8.3% in assay [10].

Turning to `Nc1scc(CN2CCN(C3CCCCCC3)CC2)c1C(=O)c1ccc(Cl)cc1`, the inhibition in assay [1], in assay [7] and in assay [9] was 0% throughout. In addition, the fold change (FC) in [2] came to 1.2; in assay [6] it was 1.1; in assay [8] it was 0.9. The Activity in [3] is -25%; in assay [4] it was 2.9%; in assay [5], 13%; in [10], 3.7%.

For the compound `Nc1scc(CN2CCC(c3ccc(Cl)cc3)CC2)c1C(=O)c1ccc(Cl)cc1`, the inhibition in assay [1] came to 0%; in [7], 6%; in assay [9] it was 0%. For the same compound, the fold change (FC) in assay [2] was found to be 3.3; in assay [6], 3.9; in assay [8], 1. Further, the Activity in [3] is -61%; in [4] it was 0%; in assay [5], -2.3%; in assay [10] it was -24%.

Regarding `Nc1scc(CN2CCN(c3cc(Cl)ccc3Cl)CC2)c1C(=O)c1ccc(Cl)cc1`, the inhibition is 0% in assay [1], 1% in assay [7] and 0% in assay [9]. Besides, the fold change (FC) amounted to 2.8 in [2], 3.2 in assay [6] and 0.9 in [8]. In addition, the Activity in assay [3] was -62%; in [4], 13%; in assay [5] it was -6.2%; in assay [10], -42%.

Regarding `Nc1scc(CN2CCN(c3ccncc3)CC2)c1C(=O)c1ccc(Cl)cc1`, the values for the inhibition in assay [1], in assay [7] and in assay [9] were 1%, 2% and 0%, respectively. The fold change (FC) stood at 1.2 in assay [2], 1.1 in assay [6] and 0.9 in assay [8]. In addition, the Activity in [3] is -15%; in [4], -4%; in assay [5], 1.4%; in assay [10] it was -8.3%.

As to `Nc1scc(CN2CCN(Cc3ccc(F)cc3)CC2)c1C(=O)c1ccc(Cl)cc1`, the inhibition is 0% in assay [1], 1% in assay [7] and 0% in assay [9]. The fold change (FC) in [2] was 3.1; in [6], 3.7; in assay [8], 0.9. The Activity in [3] was -82%; in assay [4], 2.2%; in [5], -3.9%; in assay [10] it was -34%.

In the case of `Nc1scc(CN2CCN(c3cc(F)cc(F)c3)CC2)c1C(=O)c1ccc(Cl)cc1`, the inhibition is 0% in assay [1], 2% in assay [7] and 0% in assay [9]. The fold change (FC) in assay [2] was found to be 4.8; in assay [6] it was 6.2; in [8], 1.1. The Activity in assay [3] is -79%; in assay [4], -13%; in [5], -5%; in assay [10], -66%.

For the compound `Nc1scc(CN2CCN(c3ccc(Cl)cc3Cl)CC2)c1C(=O)c1ccc(Cl)cc1`, the inhibition in assay [1], in [7] and in assay [9] was 0% in each case. Besides, the fold change (FC) was 3.7 in assay [2], 4.4 in [6] and 1 in [8]. The Activity in assay [3] is -74%; in [4], 2%; in assay [5], -11%; in assay [10], -54%.

Broadly, the inhibition is the drop in the measured response relative to a control, in per cent.
